The results in this text go back to ChEMBL document CHEMBL3272123, “11,12-secoprostaglandins. 4. 7-(N-alkylmethanesulfonamido) heptanoic acids” (1977).

The species named for test [1] is Mus musculus. Put plainly: Stimulation of prostanoid receptor-mediated cAMP-[14C] production in Charles River CD-1 mouse ovary at 0.05 ug/ml preincubated with adenine-8-[14C] for 1 hr followed by compound addition measured after 30 mins in presence of theophylline relative to control. Particulars: Female gonad. The format is tissue-based. The essentials: (§1)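 Ovaries from virgin female mice over 70 days old, denuded of fat; three ovaries (15-25 mg) per flask in aerated Krebs-Ringer phosphate pH 7.2 with 1 μCi adenine-8-¹⁴C, 1 h at 37 °C with shaking. Theophylline and compound (in Me₂SO) added, then 30 min at 37 °C. Stopped with TCA, tissue homogenized, ¹⁴C-cAMP isolated. Fold increase = treated/untreated cAMP; 2-3-fold taken as significant.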

Test [2] is filed under the species Mus musculus. Put plainly: Stimulation of prostanoid receptor-mediated cAMP-[14C] production in Charles River CD-1 mouse ovary at 0.01 ug/ml preincubated with adenine-8-[14C] for 1 hr followed by compound addition measured after 30 mins in presence of theophylline relative to control. The format is tissue-based. The settings on record: Female gonad. The essentials: as §1

Test [3] is filed under the species Mus musculus. The experiment in a line: Stimulation of prostanoid receptor-mediated cAMP-[14C] production in Charles River CD-1 mouse ovary at 25 ug/ml preincubated with adenine-8-[14C] for 1 hr followed by compound addition measured after 30 mins in presence of theophylline relative to control. It is filed as tissue-based. Particulars: Female gonad. The essentials:
as §1

The species named for test [4] is Mus musculus. The experiment in a line: Stimulation of prostanoid receptor-mediated cAMP-[14C] production in Charles River CD-1 mouse ovary at 1 ug/ml preincubated with adenine-8-[14C] for 1 hr followed by compound addition measured after 30 mins in presence of theophylline relative to control. The format is tissue-based. The settings on record: Female gonad. The essentials: as §1

For test [5], the species on record is Mus musculus. Put plainly: Stimulation of prostanoid receptor-mediated cAMP-[14C] production in Charles River CD-1 mouse ovary at 0.1 ug/ml preincubated with adenine-8-[14C] for 1 hr followed by compound addition measured after 30 mins in presence of theophylline relative to control. It is filed as tissue-based. The settings on record: Female gonad. The essentials: as §1

For test [6], the species on record is Mus musculus. Put plainly: Stimulation of prostanoid receptor-mediated cAMP-[14C] production in Charles River CD-1 mouse ovary at 10 ug/ml preincubated with adenine-8-[14C] for 1 hr followed by compound addition measured after 30 mins in presence of theophylline relative to control. The format is tissue-based. Particulars: Female gonad. The essentials:
as §1

Test [7] relates to Cavia porcellus. Put plainly: Antithrombotic activity in ip dosed guinea pig assessed as inhibition of collagen-induced platelet aggregation. The format is functional.
The species entered for test [8] is Mus musculus. Put plainly: Stimulation of prostanoid receptor-mediated cAMP-[14C] production in Charles River CD-1 mouse ovary at 100 ug/ml preincubated with adenine-8-[14C] for 1 hr followed by compound addition measured after 30 mins in presence of theophylline relative to control. The settings on record: Female gonad. It is filed as tissue-based. The essentials: as §1

Test [9] concerns Cavia porcellus. The experiment in a line: Antithrombotic activity in po dosed guinea pig assessed as inhibition of collagen-induced platelet aggregation. It is filed as functional.
The species entered for test [10] is Bos taurus. Put plainly: Inhibition of cAMP phosphodiesterase in beef heart using cAMP as substrate at 100 ug/ml. The essentials:
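Beef heart cAMP phosphodiesterase tested against 0.4 mM cAMP substrate.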

The source made the active and inactive calls. No cut-off for these calls is given here.

As usually defined, the ED50 is the dose at which the effect has come halfway, by size or by number of responders. Turning to `CCCCC[C@H](O)/C=C/[C@H]1[C@H](O)CC(=O)[C@@H]1CCCCCCC(=O)O` [ALPROSTADIL], the fold change (FC) in [1] came out at 25; in test [2] it was 8; in test [3] it was 62; in test [4], 54; in [5], 29; in [6] it was 60. The fold change (FC) in test [8] was determined as 62. Moreover, the 50% effective dose (ED50) in test [7] was found to be 0.02 mg/kg. For the same compound, in [9], the outcome was inactive.

Take `CCCCCC(O)CCCN(CCCCOCC(=O)O)S(C)(=O)=O` (racemic): the fold change (FC) in test [3] was found to be 27; in [6], 24; in [8], 38.

As to `CS(=O)(=O)N(CCCCCCC(=O)O)CCCC1(O)CCCCC1`, the fold change (FC) in test [3] is 5; in [6], 3; in [8], 10.

On to `CCCCCC(O)CCCN(CCCCCCC(=O)O)S(C)(=O)=O` (racemic), for which the fold change (FC) in [3] amounted to 56; in test [6], 40; in test [8], 61. Further, the inhibition entry in [10] is “inactive”. Moreover, the ED50 in test [9] stood at 6 mg/kg.

On to `CCCCCC(O)CCCC(CCCCCCC(=O)O)C(C)=O` (racemic), for which the fold change (FC) is 14 in test [3]; 2 in [4]; 1 in test [5]; 11 in [6]; 23 in [8].

For `CCCCCC(O)/C=C/CN(C/C=C\CCCC(=O)O)S(C)(=O)=O` (racemic), the fold change (FC) came out at 19 in test [3], 11 in [6] and 27 in test [8].

`CCCCCC(O)CCCN(C/C=C\CCCC(=O)O)S(C)(=O)=O` (racemic): the fold change (FC) is 18 in test [3], 16 in [6] and 37 in test [8].

For `CCCCC[C@@H](O)CCCN(CCCCCCC(=O)O)S(C)(=O)=O`, the fold change (FC) in test [3] was determined as 25; in [6], 23; in test [8], 45. Besides, the 50% effective dose (ED50) in [9] came to 8.2 mg/kg.

Take `CCCCCC(O)C#CCN(CCCCCCC(=O)O)S(C)(=O)=O` (racemic): the fold change (FC) came out at 21 in test [3], 21 in test [6] and 36 in test [8].

For `CCCCCCCCCN(CCCCCCC(=O)O)S(C)(=O)=O`, the fold change (FC) in [3] was 14; in test [6], 13; in test [8], 15.

For `CCCCC[C@H](O)CCCN(CCCCCCC(=O)O)S(C)(=O)=O`, the fold change (FC) in [3] was 55; in test [4], 8; in test [5] it was 1; in test [6], 54; in [8], 68. The ED50 in test [9] amounted to 5 mg/kg.

In the case of `CCCCC[C@H](O)CCC1CCC(=O)[C@@H]1CCCCCCC(=O)O` (some centres undefined), the fold change (FC) in test [3] stood at 26; in test [4], 10; in test [6] it was 25; in test [8], 19.

Consider `CCCCCC(O)CCCN(CC#CCCCC(=O)O)S(C)(=O)=O` (racemic), for which the fold change (FC) was 30 in test [3], 21 in [6] and 39 in [8].
